Laboratory results: ChEMBL document CHEMBL4265911, “The synthesis and kinetic evaluation of aryl α-aminophosphonates as novel inhibitors of T. cruzi trans-sialidase” (Eur J Med Chem, 2018)

Assays:
Trans-sialidase [1] = biological target: T1, Trans-sialidase (Trypanosoma cruzi, UniProt Q26964); experiment: Inhibition of recombinant HisA-tagged Trypanosoma cruzi trans-sialidase expressed in Escherichia coli BL21 (DE3) using MuNANA as substrate pretreated for 10 mins followed by substrate addition by fluorescence assay
T1 sequence (Q26964 whole entry): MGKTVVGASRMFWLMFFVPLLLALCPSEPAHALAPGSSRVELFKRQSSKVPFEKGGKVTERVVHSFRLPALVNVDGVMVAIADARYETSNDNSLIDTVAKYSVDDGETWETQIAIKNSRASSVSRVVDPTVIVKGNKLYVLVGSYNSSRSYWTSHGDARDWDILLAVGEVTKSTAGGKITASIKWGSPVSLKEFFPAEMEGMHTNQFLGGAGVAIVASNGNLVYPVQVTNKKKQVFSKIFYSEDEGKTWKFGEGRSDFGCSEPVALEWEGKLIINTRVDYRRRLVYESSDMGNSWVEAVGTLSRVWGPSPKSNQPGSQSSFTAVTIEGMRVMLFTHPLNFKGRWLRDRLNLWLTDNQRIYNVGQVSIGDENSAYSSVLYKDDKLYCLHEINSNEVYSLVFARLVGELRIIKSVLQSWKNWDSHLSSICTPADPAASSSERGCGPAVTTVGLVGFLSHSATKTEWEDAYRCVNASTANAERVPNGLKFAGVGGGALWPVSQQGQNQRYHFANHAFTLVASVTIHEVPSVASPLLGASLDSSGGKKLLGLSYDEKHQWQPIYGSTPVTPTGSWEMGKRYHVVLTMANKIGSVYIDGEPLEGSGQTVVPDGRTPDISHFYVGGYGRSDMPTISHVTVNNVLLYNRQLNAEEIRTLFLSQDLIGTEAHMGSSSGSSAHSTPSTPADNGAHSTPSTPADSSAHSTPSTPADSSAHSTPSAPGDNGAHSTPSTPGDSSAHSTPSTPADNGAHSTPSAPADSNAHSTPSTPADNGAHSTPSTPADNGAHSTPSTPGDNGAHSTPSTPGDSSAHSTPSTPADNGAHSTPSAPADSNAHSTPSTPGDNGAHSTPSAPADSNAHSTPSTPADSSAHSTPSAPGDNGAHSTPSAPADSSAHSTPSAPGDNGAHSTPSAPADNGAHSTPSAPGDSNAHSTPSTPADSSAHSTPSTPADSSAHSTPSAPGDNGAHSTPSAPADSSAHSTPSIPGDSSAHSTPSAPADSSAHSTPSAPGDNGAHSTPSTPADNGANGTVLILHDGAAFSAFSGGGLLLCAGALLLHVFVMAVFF
In short: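 Continuous fluorometric hydrolysis assay at 35°C in 20mM Tris-HCl, 50mM NaCl, pH 7.5, 0.01% Triton X100. TcTS (50 µg/mL) was preincubated 10 min with at least seven inhibitor levels (1 µM–15 mM), then MuNANA (200 µM) was added. 4-Methylumbelliferone was read at ex 360/em 460 nm, with rate taken as the linear-region slope. IC50 was set at 50% activity loss versus the no-inhibitor control; n=3 independent experiments.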

Sialidase A = Sialidase A (Streptococcus pneumoniae, UniProt P62575); experiment: Inhibition of Streptococcus pneumoniae neuraminidase A using MuNANA as substrate pretreated for 10 mins followed by substrate addition by fluorescence assay
Sialidase A, sequence (P62575 whole entry): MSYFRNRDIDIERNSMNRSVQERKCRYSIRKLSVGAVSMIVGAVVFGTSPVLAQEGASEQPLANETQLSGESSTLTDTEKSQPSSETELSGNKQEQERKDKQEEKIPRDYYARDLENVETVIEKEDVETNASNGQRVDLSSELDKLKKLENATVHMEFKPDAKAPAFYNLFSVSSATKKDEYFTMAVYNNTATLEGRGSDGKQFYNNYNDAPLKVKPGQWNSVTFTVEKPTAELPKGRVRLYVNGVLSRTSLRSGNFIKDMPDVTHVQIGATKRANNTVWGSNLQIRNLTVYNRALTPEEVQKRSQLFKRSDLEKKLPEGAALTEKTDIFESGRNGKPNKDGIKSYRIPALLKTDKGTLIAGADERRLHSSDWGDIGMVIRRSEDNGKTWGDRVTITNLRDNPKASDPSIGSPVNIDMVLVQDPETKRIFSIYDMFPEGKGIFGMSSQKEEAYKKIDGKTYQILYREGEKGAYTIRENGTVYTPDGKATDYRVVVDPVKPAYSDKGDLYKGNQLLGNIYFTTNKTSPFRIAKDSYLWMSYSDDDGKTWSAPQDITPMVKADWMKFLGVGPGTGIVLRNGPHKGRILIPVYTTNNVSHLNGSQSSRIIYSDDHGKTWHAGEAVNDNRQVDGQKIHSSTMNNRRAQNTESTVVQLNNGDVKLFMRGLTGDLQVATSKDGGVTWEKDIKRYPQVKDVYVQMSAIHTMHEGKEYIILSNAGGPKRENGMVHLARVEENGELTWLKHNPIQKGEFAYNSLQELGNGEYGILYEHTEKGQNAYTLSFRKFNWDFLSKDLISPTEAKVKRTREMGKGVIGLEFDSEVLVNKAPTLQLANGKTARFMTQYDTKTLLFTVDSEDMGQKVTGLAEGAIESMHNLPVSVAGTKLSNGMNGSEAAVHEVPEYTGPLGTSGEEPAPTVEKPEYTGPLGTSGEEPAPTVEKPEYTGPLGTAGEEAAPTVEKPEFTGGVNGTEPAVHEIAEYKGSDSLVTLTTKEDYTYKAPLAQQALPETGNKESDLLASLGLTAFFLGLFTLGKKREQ

Sialidase = biological target: T2, Sialidase (Clostridium perfringens, UniProt P10481); experiment: Inhibition of Clostridium perfringens neuraminidase using MuNANA as substrate pretreated for 10 mins followed by substrate addition by fluorescence assay
T2 sequence (P10481 whole entry): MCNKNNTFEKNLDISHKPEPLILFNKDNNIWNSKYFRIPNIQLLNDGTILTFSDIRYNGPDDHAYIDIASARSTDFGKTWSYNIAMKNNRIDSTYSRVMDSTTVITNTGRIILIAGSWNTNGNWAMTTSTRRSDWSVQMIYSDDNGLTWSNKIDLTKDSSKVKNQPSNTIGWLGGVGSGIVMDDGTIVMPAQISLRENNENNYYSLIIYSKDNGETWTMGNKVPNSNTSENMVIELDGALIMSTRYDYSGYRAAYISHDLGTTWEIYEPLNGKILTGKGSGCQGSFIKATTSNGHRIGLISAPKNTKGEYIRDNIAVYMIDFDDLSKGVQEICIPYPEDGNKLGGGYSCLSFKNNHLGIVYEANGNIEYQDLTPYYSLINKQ

[2] = Selectivity ratio of IC50 for Streptococcus pneumoniae neuraminidase A to IC50 for recombinant HisA-tagged Trypanosoma cruzi trans-sialidase expressed in Escherichia coli BL21 (DE3)
[3] = Selectivity ratio of IC50 for Clostridium perfringens neuraminidase to IC50 for recombinant HisA-tagged Trypanosoma cruzi trans-sialidase expressed in Escherichia coli BL21 (DE3)
Trans-sialidase [4] = biological target: T1, Trans-sialidase; experiment: Non-competitive inhibition of recombinant HisA-tagged Trypanosoma cruzi trans-sialidase expressed in Escherichia coli BL21 (DE3) using varying levels of MuNANA as substrate by Lineweaver-burk plot analysis
In short: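 TcTS residual hydrolytic activity was measured with MuNANA at 0–400 µM across several set inhibitor concentrations, using the fluorometric method at 35°C and pH 7.5. Km/Vmax came from nonlinear fitting. Ki was fitted with competitive, non-competitive, uncompetitive and mixed models, and the best-fitting model was assigned as the mode. Lineweaver-Burk double-reciprocal plots were made at each inhibitor level.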

Trans-sialidase [5] = biological target: T1, Trans-sialidase; experiment: Inhibition of Trypanosoma cruzi trans-sialidase
In short: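 TcTS, point-mutated to aid crystallisation and expressed in E. coli BL21(DE3), at 50 µg/mL; pre-incubated 10 min at 35°C with ≥7 inhibitor levels (1 µM–15 mM). MuNANA (200 µM) then added. Buffer: 20 mM Tris-HCl, 50 mM NaCl, pH 7.5, 0.01% Triton X100. Continuous fluorescence (ex 360/em 460 nm), slope RFU/min. IC50 versus no-inhibitor control; n=3 independent experiments.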

Trans-sialidase [6] = biological target: T1, Trans-sialidase; experiment: Inhibition of Trypanosoma cruzi trans-sialidase using CF3MuSA as substrate by UV/visible spectrophotometric method
[7] = Solubility of the compound in pH 7.5 Tris-HCl buffer at >7.5 mM; format: physicochemical
Trans-sialidase [8] = biological target: T1, Trans-sialidase; experiment: Inhibition of recombinant Trypanosoma cruzi trans-sialidase expressed in Escherichia coli BL21 (DE3) using MuNANA as substrate after 10 mins in presence of [D-glucose-1-14C]lactose by liquid scintillation counting method
[9] = compound: OC[C@@H](O)[C@@H](O[C@@H]1O[C@H](CO)[C@H](O)[C@H](O)[C@H]1O)[C@H](O)[C@@H](O)CO; experiment: Inhibition of recombinant HisA-tagged Trypanosoma cruzi trans-sialidase expressed in Escherichia coli BL21 (DE3) using 3-sialyl-lactose as donor measured after 15 mins by HPAEC-PAD

Molecule: O=P(O)(O)C(Nc1ccccc1-c1ccccc1)c1ccccc1 (racemic)
- IC50 (Trans-sialidase [1]): 630 µM

Molecule: O=[N+]([O-])c1ccc(C(Nc2cccc3ccccc23)P(=O)(O)O)cc1 (racemic)
- IC50 (Trans-sialidase [1]): 210 µM
- IC50 (Sialidase A): 1410 µM
- IC50 (Sialidase): 2390 µM
- Ratio IC50 [2]: 7 to 12
- Ratio IC50 [3]: 7 to 12
- Ki (Trans-sialidase [4]): 140 µM

Molecule: Cc1ncc(COP(=O)(O)O)c(C=O)c1O [PYRIDOXAL PHOSPHATE ANHYDROUS]
- Ki (Trans-sialidase [5]): 7300 µM

Molecule: CC(=O)Nc1ccc(C(Nc2cccc3ccccc23)P(=O)(O)O)cc1 (racemic)
- IC50 (Trans-sialidase [1]): 230 µM
- Ki (Trans-sialidase [4]): 190 µM

Molecule: O=P(O)(O)C(Nc1cccc2ccccc12)c1cc(C(F)(F)F)cc(C(F)(F)F)c1 (racemic)
- IC50 (Trans-sialidase [1]): 2350 µM

Molecule: Cc1ccc(S(=O)(=O)Nc2ccc(C(=O)/C=C/c3ccc(O)c(O)c3)cc2)cc1
- IC50 (Trans-sialidase [6]): 0.9 µM

Molecule: O=P(O)(O)C(Nc1cccc(-c2ccccc2)c1)c1ccccc1 (racemic)
- IC50 (Trans-sialidase [1]): 5580 µM

Molecule: O=P(O)(O)C(Nc1cccc2ccccc12)c1ccc(C(F)(F)F)cc1 (racemic)
- IC50 (Trans-sialidase [1]): 290 µM

Molecule: COc1ccc(C(Nc2cccc3ccccc23)P(=O)(O)O)cc1 (racemic)
- IC50 (Trans-sialidase [1]): 270 µM

Molecule: O=P(O)(O)C(Nc1cccc2ccccc12)c1ccc(Cl)cc1 (racemic)
- IC50 (Trans-sialidase [1]): 710 µM

Molecule: O=P(O)(O)C(Nc1cccc2ccccc12)c1ccccc1 (racemic)
- IC50 (Trans-sialidase [1]): 470 µM
- Ki (Trans-sialidase [4]): 430 µM

Molecule: O=P(O)(O)C(Nc1ccccc1)c1ccccc1 (racemic)
- IC50 (Trans-sialidase [1]): > 7500 µM
- solubility [7]: Soluble

Molecule: CC(=O)N[C@H]1[C@H]([C@H](O)[C@H](O)CO)OC(C(=O)O)=C[C@@H]1O [NEU5AC2EN]
- Ki (Trans-sialidase [8]): 12300 µM

Molecule: O=P(O)(O)C(Nc1ccc2ccccc2c1)c1ccccc1 (racemic)
- IC50 (Trans-sialidase [1]): 510 µM

B1: Trans-sialidase (Trypanosoma cruzi), Q26964 (protein)
chain: T1 sequence (Q26964 whole entry)
- Km [9]: 260 µM
